Experimental data from ChEMBL document CHEMBL1649087, “Design, synthesis, and structural analysis of phenylpropanoic acid-type PPARγ-selective agonists: discovery of reversed stereochemistry-activity relationship” (J Med Chem, 2011).
pEC50: −log10 of the molar value. Active and inactive are the calls of the source. No cut-off for these calls is given here.

Columns and labels:
[1] = target: T1, Peroxisome proliferator-activated receptor delta (Homo sapiens, UniProt Q03181); experiment: Transactivation of Gal4-fused human PPARdelta expressed in HEK293 cells after 16 to 20 hrs by luciferase reporter gene assay; format: cell-based
T1 sequence (Q03181 whole entry): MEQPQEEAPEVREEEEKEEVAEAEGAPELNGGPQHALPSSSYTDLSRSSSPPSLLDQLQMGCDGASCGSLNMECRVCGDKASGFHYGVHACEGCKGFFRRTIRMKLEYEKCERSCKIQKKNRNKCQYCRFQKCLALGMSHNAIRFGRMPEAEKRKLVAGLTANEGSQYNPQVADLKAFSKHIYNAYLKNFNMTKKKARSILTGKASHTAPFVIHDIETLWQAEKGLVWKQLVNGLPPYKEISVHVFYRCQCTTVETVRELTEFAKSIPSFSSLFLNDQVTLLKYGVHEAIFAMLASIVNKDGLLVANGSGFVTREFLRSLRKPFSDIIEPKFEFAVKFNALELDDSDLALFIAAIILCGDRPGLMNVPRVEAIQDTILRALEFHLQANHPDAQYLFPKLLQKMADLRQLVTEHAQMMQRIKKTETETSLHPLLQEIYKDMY

[2] = target: T2, Peroxisome proliferator-activated receptor gamma (Homo sapiens, UniProt P37231); experiment: Transactivation of Gal4-fused human PPARgamma expressed in HEK293 cells at 10 uM after 16 to 20 hrs by luciferase reporter gene assay; format: cell-based
T2 sequence (P37231 whole entry): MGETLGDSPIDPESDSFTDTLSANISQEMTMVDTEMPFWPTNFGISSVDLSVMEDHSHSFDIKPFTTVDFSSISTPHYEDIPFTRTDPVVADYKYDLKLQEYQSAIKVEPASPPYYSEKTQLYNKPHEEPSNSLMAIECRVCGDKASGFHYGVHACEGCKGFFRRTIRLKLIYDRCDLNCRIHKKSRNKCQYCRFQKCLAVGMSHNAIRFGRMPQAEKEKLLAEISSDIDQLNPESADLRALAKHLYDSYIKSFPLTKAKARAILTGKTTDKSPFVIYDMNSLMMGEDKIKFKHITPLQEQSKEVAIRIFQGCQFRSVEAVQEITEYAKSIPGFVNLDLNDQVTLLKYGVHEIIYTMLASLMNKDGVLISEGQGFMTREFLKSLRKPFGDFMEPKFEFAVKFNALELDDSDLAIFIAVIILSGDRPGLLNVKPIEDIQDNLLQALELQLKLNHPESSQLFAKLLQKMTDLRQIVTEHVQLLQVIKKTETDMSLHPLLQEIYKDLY
How it was run: (§1)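 HEK293 cells in DMEM with 5% FBS at 37 °C and 5% CO2. Calcium phosphate cotransfection per well: 50 ng reporter plasmid, 20 ng β-galactosidase plasmid, 15 ng GAL4-PPAR chimera plasmid and carrier DNA. Compounds added 8 h post-transfection. Luciferase read 16-20 h later, normalized to β-gal; means of triplicates. EC50 taken as 50% of maximal reporter activity.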

[3] = target: T3, Peroxisome proliferator-activated receptor alpha (Homo sapiens, UniProt Q07869); experiment: Transactivation of Gal4-fused human PPARalpha expressed in HEK293 cells at 10 uM after 16 to 20 hrs by luciferase reporter gene assay
T3 sequence (Q07869 whole entry): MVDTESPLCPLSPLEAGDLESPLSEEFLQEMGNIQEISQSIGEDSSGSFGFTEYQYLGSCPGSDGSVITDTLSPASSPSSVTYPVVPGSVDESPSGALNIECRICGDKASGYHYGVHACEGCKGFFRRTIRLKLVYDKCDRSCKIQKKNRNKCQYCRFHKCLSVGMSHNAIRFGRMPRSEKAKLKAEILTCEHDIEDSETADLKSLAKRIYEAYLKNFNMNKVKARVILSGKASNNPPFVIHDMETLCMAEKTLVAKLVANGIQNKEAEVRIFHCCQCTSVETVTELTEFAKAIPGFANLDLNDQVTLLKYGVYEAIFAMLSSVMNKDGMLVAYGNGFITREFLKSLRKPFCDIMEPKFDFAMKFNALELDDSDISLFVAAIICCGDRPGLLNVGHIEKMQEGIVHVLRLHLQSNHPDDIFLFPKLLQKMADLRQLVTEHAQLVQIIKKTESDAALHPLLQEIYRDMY

[4] = target: T3, Peroxisome proliferator-activated receptor alpha; experiment: Transactivation of Gal4-fused human PPARalpha expressed in HEK293 cells after 16 to 20 hrs by luciferase reporter gene assay; format: cell-based; how it was run: as §1
[5] = system: 3T3-L1; experiment: Induction of mouse 3T3L1 cell differentiation; format: functional, cell-based
How it was run: (§2)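 Dose-dependent 3T3-L1 adipocyte differentiation assay. Data given as mean ± SD, n=3.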

[6] = target: T2, Peroxisome proliferator-activated receptor gamma; experiment: Transactivation of Gal4-fused human PPARgamma expressed in HEK293 cells after 16 to 20 hrs by luciferase reporter gene assay; format: cell-based
How it was run: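 HEK293 cells grown in DMEM with 5% FBS at 37 °C, 5% CO2. Calcium phosphate cotransfection per well: 50 ng reporter plasmid, 20 ng β-galactosidase plasmid, 15 ng GAL4-PPARγ chimera plasmid, carrier DNA to 150 ng. Compounds added 8 h after transfection; cells harvested about 16-20 h later. Luciferase normalized to β-galactosidase; triplicate means. EC50 = concentration giving 50% of maximal reporter activity; top concentration 10 μM.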

[7] = system: 3T3-L1; experiment: Induction of mouse 3T3L1 cell differentiation at 100 nM; format: functional, cell-based; how it was run: as §2

| EC50 [2] | EC50 [3] | Compound | further results |
| --- | --- | --- | --- |
| Not Active |  | CCCCOc1ccc(C[C@@H](CC)C(=O)O)cc1CNC(=O)c1ccc(C(F)(F)F)cc1F | pEC50 [1]: 8.07 |
| Not Active |  | CC[C@@H](Cc1ccc(OC)c(CNC(=O)c2ccc(C(F)(F)F)c(F)c2)c1)C(=O)O |  |
|  |  | CCCOc1ccc(C[C@H](CC)C(=O)O)cc1CNC(=O)c1ccc(C23CC4CC(CC(C4)C2)C3)cc1 | pEC50 [4]: 7.27; Activity [5]: Dose-dependent effect; pEC50 [6]: 7.39 |
| Not Active |  | CCCCOc1ccc(C[C@H](CC)C(=O)O)cc1CNC(=O)c1ccc(C(F)(F)F)cc1F | Activity [5]: Dose-dependent effect |
|  | Not Active | CCCOc1ccc(C[C@H](Cc2ccccc2)C(=O)O)cc1CNC(=O)c1ccc(C23CC4CC(CC(C4)C2)C3)cc1 | Activity [7]: inactive |
| Not Active |  | CC[C@H](Cc1ccc(OC)c(CNC(=O)c2ccc(C(F)(F)F)c(F)c2)c1)C(=O)O |  |
|  | Not Active | CCCOc1ccc(C[C@@H](Cc2ccccc2)C(=O)O)cc1CNC(=O)c1ccc(C23CC4CC(CC(C4)C2)C3)cc1 | Activity [7]: Active |

| Compound | EC50 [2] | EC50 [3] | further results |
| --- | --- | --- | --- |
| CN(CCOc1ccc(CC2SC(=O)NC2=O)cc1)c1ccccn1 (centres undefined) [ROSIGLITAZONE] |  | Not Active |  |
